The list is not random: actives were taken first. Their share in the collection is about 3.8%.
MrgX1 antagonist: blocks BAM8-22 activation of human MrgX1 receptor | Q96LB2 | MRGX1-HEK293 calcium flux, Fluo-4, BAM8-22 antagonism; active compounds read low | B-score at 10 µM | 310,000 compounds, 1.3% hits | AID 588676;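 active = calcium-response B-score plate-corrected more than 3 library SD below zero, starting fluorescence within 5 deviations, no agonist response on first addition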;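 note: peak minus trough fluorescence over baseline after final BAM8-22 challenge near maximal dose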
Target sequence (Q96LB2 whole entry, looked up): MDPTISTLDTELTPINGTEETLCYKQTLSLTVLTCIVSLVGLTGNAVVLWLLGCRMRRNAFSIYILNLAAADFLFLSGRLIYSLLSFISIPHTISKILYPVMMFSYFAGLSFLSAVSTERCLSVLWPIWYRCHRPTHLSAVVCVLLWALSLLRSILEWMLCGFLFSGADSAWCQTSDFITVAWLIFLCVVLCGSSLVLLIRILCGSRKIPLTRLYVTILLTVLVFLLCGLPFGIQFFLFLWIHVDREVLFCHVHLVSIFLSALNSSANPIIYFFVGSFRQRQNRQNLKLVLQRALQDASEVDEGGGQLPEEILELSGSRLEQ
Lipid droplet: hepatic lipid droplet formation modulation | AML12 mouse hepatocytes, oleate lipid droplets, BODIPY imaging | AID 1656 | inhibition, % at 6.5 µM | 240,000 compounds, 0.4% hits;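 active = lipid droplet intensity inhibited by at least 50%, with more than 500 cells counted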
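Test system: AML12 hepatocytes (mouse); reagent: oleate loading, 100 µM; dosing: one dose, 6.5 µM compound; incubation: overnight exposure; signal: fluorescence imaging, 20x objective, two fields per well; read-out basis: % inhibition of corrected integrated BODIPY droplet signal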
RGS4 block: human RGS4 inhibition; P49798; HEK293 M3R/RGS4 inducible, Fluo-4 calcium flux; active compounds read high; triggered by carbachol at its EC20; B-score at 10 µM; 310,000 compounds, 0.45% hits;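 active = B-score, a plate-corrected calcium signal, over three deviations above library mean, with baseline fluorescence within five deviations of library mean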;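 note: RGS4 expression induced by doxycycline in cells with stable M3 receptor; B-score is computed from the integrated fluorescence ratio over baseline after carbachol; higher B-score means a larger calcium signal and so more RGS4 inhibition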
Target sequence (P49798 whole entry, looked up): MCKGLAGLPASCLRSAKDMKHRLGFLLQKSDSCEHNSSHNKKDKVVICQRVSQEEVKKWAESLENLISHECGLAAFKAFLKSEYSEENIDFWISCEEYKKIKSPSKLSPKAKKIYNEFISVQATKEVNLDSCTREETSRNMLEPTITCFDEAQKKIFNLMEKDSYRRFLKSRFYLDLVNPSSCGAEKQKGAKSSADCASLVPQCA
MrgX1 ag: human MrgX1 receptor agonism, primary screen; AID 588627; MrgX1-HEK293 cells, Fluo-4 calcium fluorescence, agonist mode; active compounds read high; 310,000 compounds, 0.44% hits; B-score at 10 µM;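 active = calcium response B-score plate-corrected fluorescence ratio at least 3 library SD, with starting fluorescence B-score inside 5 SD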
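System – MrgX1-expressing HEK293 cells · Incubation – cells plated overnight, dye loaded 0.5 h 37 °C, 0.5 h room temperature · Technique – kinetic Fluo-4 NW fluorescence of intracellular calcium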
RGS4 act: potentiators or activators of RGS4 | B-score at 10 µM | HEK293 M3R/inducible RGS4, carbachol calcium flux Fluo4; active compounds read low | 310,000 compounds, 0.92% hits | AID 463111;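 active = B-score of the integrated calcium signal more than 4 SD below the library mean, with starting fluorescence not abnormally high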;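 note: negative B-score means reduced calcium response which marks RGS4 activation or potentiation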
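Material: M3R-expressing HEK293 line, RGS4 induced by doxycycline | Schedule: Overnight RGS4 induction, 30 min dye load 37 °C, 20 min compound RT | Measured by: Fluo4 fluorescence kinetic imaging of calcium | Read-out: Integrated calcium ratio converted to B score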
MrgX1 allo act: human MrgX1 positive allosteric modulation, primary screen; AID 588675; B-score at 10 µM; 310,000 compounds, 0.63% hits; MrgX1-HEK293, Fluo-4 calcium flux, FDSS; active compounds read high; Q96LB2;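 active = plate-corrected calcium response at least 3 library SD above typical, normal starting fluorescence, not activating the receptor alone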;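 note: compound read alongside a low EC10 to EC30 dose of BAM8-22 agonist; peak minus trough fluorescence over baseline measured at the second addition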
MrgX1 ag reconf: confirmation of human MrgX1 receptor agonists | shares compounds with MrgX1 ag | MrgX1-HEK293, Fluo-4 calcium fluorescence, FDSS | activation, % at 10 µM | 600 compounds, 78% hits | AID 602412;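 active = calcium signal rise, corrected for plate position, at least 3 library SD high, with starting brightness within 5 such deviations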; note: reference of the scale not given here
HEK293 Ca flux: MrgX1 antagonist counter-screen hit in parental HEK293 cells; shares compounds with MrgX1 antagonist; Fluo-4 calcium fluorescence, FDSS; fluorescence ratio F(max-min)/F0 at 10 µM; 4,000 compounds, 2% hits; AID 624111;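 active = duplicate-averaged calcium fluorescence ratio at least three times the standard deviation of buffer wells, a nonspecific response in parental cells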
HEK293 Ca counter: counter-screen for MrgX1 allosteric activators: effect in parental HEK293 cells; shares compounds with MrgX1 antagonist; parental HEK293 calcium flux, Fluo-4 fluorescence ratio; active compounds read high; fluorescence ratio F(max-min)/F0 at 10 µM; 4,000 compounds, 0.4% hits; AID 624114;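 active = calcium fluorescence ratio, averaged over duplicates, at least 3 SD of the buffer-well ratio, meaning a nonspecific response in receptor-free cells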;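 note: untransfected parental HEK293 lacking MrgX1 used as counterscreen for MrgX1 allosteric activators; fluorescence change taken during the second addition on a kinetic imager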
HEK293 Ca cntr2: activity in parental HEK293 cells lacking MrgX1 receptor; shares compounds with MrgX1 antagonist; Fluo-4 calcium fluorescence (FDSS); active compounds read high; fluorescence ratio F(max-min)/F0 at 10 µM; 4,000 compounds, 8.7% hits;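 active = calcium fluorescence ratio at least three times the spread of buffer wells, meaning a non-specific response in parental cells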
Numbers without * were called inactive; i = inactive; . = no result given.

SMILES	MrgX1 antagonist	Lipid droplet	RGS4 block	MrgX1 ag	RGS4 act	MrgX1 allo act	MrgX1 ag reconf	HEK293 Ca flux	HEK293 Ca counter	HEK293 Ca cntr2
CCCNC(=O)c1ccccc1NC(=O)Nc1ccccc1C	i	-1	.	i	.	i	.	.	.	.
NC(=O)c1cc(S(=O)(=O)NC2CCCCC2)co1	i	.	i	i	i	i	.	.	.	.
CCn1c(-c2ccc(N(C)C)cc2)nc2ccccc21	i	.	i	31*	i	i	87%*	i	i	i
Cc1ccc(-c2nn(-c3ccccc3)cc2CSC(=N)N)cc1	i	.	i	43*	i	i	182%*	i	i	i
CCOC(=O)C1CCCN(S(=O)(=O)c2cnc(Cl)c(Br)c2)C1 (stereo not drawn)	i	3	i	i	i	i	.	.	.	.
Cc1onc(-c2ccccc2)c1C(=O)NNC(=S)NC(=O)c1ccc(Br)cc1	i	-10	i	86*	i	i	705%*	i	i	138*
CCC1CCCCN1CCCNC(=O)CN1C(=O)COc2ccccc21 (stereo not drawn)	i	-1	i	i	i	i	.	.	.	.
CCCCOc1ccc(CSC(=N)N)cc1Cl	i	18	i	35*	i	i	164%*	i	i	i
CCN(CC)C(=O)N1c2ccccc2C=Cc2ccccc21	i	7	i	i	i	i	.	.	.	.
CCOc1ccccc1N(CC(=O)N1CCCCCC1)S(=O)(=O)c1ccc(C)cc1	i	-19	i	34*	i	i	142%*	i	i	50*
O=C(CCc1ccccc1)NNC(=S)NC(=O)c1ccc(Cl)cc1	i	0	i	141*	i	i	696%*	i	i	126*
CC(C)(C)N1C(=O)c2ccccc2NC(=O)N1Cc1ccccc1	i	3	i	i	i	i	.	.	.	.
CCSc1nnc(-c2cc(Br)ccc2N=Cc2c(C)[nH]n(-c3ccccc3)c2=O)c(=O)[nH]1	i	3	i	71*	i	i	109%*	i	i	61*
CN1/C(=C\C=O)C(C)(C)c2ccccc21	i	-14	i	i	i	i	.	.	.	.
CC(C)NS(=O)(=O)c1ccc(OCC(=O)N2CCc3ccccc3C2)cc1	i	14	i	i	i	i	.	.	.	.
Cc1ccc(CNC(=O)c2ccc(Cn3nc(C)c(Cl)c3C)o2)cc1	i	.	i	i	i	i	.	.	.	.
N=C(N)SCCc1cccc(CCSC(=N)N)c1	i	.	i	40*	i	i	181%*	i	i	i
CCCCCn1c(=N)c(S(=O)(=O)c2ccc(Cl)cc2)cc2c(=O)n3cccc(C)c3nc21	i	6	i	27*	i	i	94%*	i	i	i
CCC(=O)NCCCc1nc(-c2ccccc2)no1	i	.	i	i	i	i	.	.	.	.
O=C(O)C1C(C(=O)Nc2ccc(Cl)cc2)C2C=CC1C21CC1 (stereo not drawn)	i	-8	i	32*	i	i	i	i	i	i
CCc1cccc(C)c1NC(=S)N1CCCCC1c1cccnc1 (stereo not drawn)	i	-11	i	28*	i	i	100%*	i	i	48*
COc1cccc(NC(=O)c2ccc(-c3ccc([N+](=O)[O-])cc3)o2)c1	i	11	i	i	i	i	.	.	.	.
CCOc1ccccc1N(CC(=O)N1CCOCC1)S(=O)(=O)c1ccccc1	i	-1	i	138*	i	i	541%*	i	i	103*
Cn1ncc([N+](=O)[O-])c1C(=O)N/N=C/c1ccc(F)cc1	i	-2	i	i	i	i	.	.	.	.
COc1ccccc1OCCC(=O)OCC(=O)Nc1ccc(Br)cc1	i	18	i	i	i	i	.	.	.	.
SMILES	MrgX1 antagonist	Lipid droplet	RGS4 block	MrgX1 ag	RGS4 act	MrgX1 allo act	MrgX1 ag reconf	HEK293 Ca flux	HEK293 Ca counter	HEK293 Ca cntr2
Nc1c(C(=O)c2ccc(Cl)cc2)sc2nsc(SCCN3CCOCC3)c12	i	-3	i	39*	i	i	i	0.48*	i	104*
OCCn1c(C(F)(F)F)nc2ccccc21	i	-18	i	i	i	i	.	.	.	.
CCN(CC)CCCOc1ccc(Cl)c(Cl)c1	i	-4	i	107*	i	i	i	i	i	i
Cc1cc(N2CCN(c3ccccc3)CC2)nc(N)n1	i	15	i	43*	i	i	252%*	i	i	i
Cc1ccc(C(=O)NNC(=S)NC(=O)c2ccc(Cl)cc2)cc1	i	.	i	132*	i	i	747%*	i	i	138*
Cc1oc(C)c(C(=O)O)c1C(=O)O	i	-12	i	i	i	i	.	.	.	.
COc1cccc(N2CCN(c3ccc4nnc(CCC(=O)Nc5ncccc5C)n4n3)CC2)c1	i	-6	i	i	i	i	.	.	.	.
Cc1ccc(NC(=O)CN(C)CC(=O)Nc2sc3c(c2C(N)=O)CCC3)cc1	i	6	i	i	i	i	.	.	.	.
O=C(Nc1nnc(-c2ccccc2Cl)o1)c1nc2ccccc2s1	i	-11	i	103*	i	i	433%*	i	i	84*
O=C(Nc1cccnc1)c1ccc(COc2cc(Cl)ccc2Cl)o1	i	.	i	i	i	i	.	.	.	.
